Assay results as given in ChEMBL document CHEMBL1129428 (J Med Chem, 1996).

What was measured:
[1] = Compound was tested for toxicity after oral administration in rat by using neurotoxicity screen test after 4 hr; assay type: organism-based; conditions: in vivo
Summary of the method: (§1)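 Rat neurotoxicity after oral dosing, observed at 0.25, 0.5, 1, 2, 4, 6, 8 and 24 h (8 h omitted for one compound).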

Mus musculus [2] = experiment: Toxicity after intraperitoneal injection into mice by using toxicity screen test after 0.5 hr; assay type: organism-based; conditions: in vivo, ip
Summary of the method: (§2)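 Mice injected intraperitoneally at 30, 100 and 300 mg/kg and examined 0.5 and 4 h afterwards. Each entry is the minimum dose giving activity (MES protection, scPTZ protection, or rotorod failure for neurotoxicity) in half or more of the mice. Activity is called absent if nothing occurs at 300 mg/kg.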

[3] = Protection index = TD50/ED50 (MES); conditions: mouse, in vivo; read-out: PI
Mus musculus [4] = experiment: Anticonvulsant activity after intraperitoneal injection into mice measured in a maximal electroshock scree (MES) screen; assay type: functional
Mus musculus [5] = experiment: Anticonvulsant activity after intraperitoneal injection into mice by using MES screen test after 0.5 hr; assay type: functional
Mus musculus [6] = experiment: Anticonvulsant activity after intraperitoneal injection into mice by using scPTZ screen test after 4 hr; assay type: functional
Rattus norvegicus [7] = experiment: Compound was tested for anticonvulsant activity after Oral Administration into Rats by using MES screen test after 2h,dose 30 mg/kg; number of rats out of four which were protected; assay type: functional
Summary of the method: (§3)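 Rats received the compound orally. […] Rats were tested in the MES screen at 0.25, 0.5, 1, 2 and 4 h. Each value is the number of rats protected out of 4. The test followed NINDS procedures.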

[8] = Protection index = TD50/ED50; assay type: ADME; conditions: read-out: PI
Mus musculus [9] = experiment: Compound was tested for toxicity after intraperitoneal injection into mice by using toxicity screen test after 4 hr; assay type: organism-based; conditions: in vivo, ip; summary of the method: as §2
Rattus norvegicus [10] = experiment: Compound was tested for anticonvulsant activity after Oral Administration into Rats by using MES screen test after 0.25h,dose 30 mg/kg; number of rats out of four which were protected; assay type: functional; summary of the method: as §3
Rattus norvegicus [11] = experiment: Compound was tested for anticonvulsant activity after Oral Administration into Rats by using MES screen test after 1h,dose 30 mg/kg; number of rats out of four which were protected; assay type: functional; summary of the method: as §3
Mus musculus [12] = experiment: Compound was tested for anticonvulsant activity after intraperitoneal injection into mice by using MES screen test after 2 hr; assay type: functional; conditions: ip
Summary of the method: (§4)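 Quantitative intraperitoneal mouse testing in the MES, scPTZ or rotorod neurotoxicity screens at the peak time given for each compound (0.25–2 h). ED50 or TD50 reported in mg/kg with 95% CI and slope (SE).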

Rattus norvegicus [13] = experiment: Compound was tested for anticonvulsant activity after Oral Administration into Rats by using MES screen test after 0.5h,dose 30 mg/kg; number of rats out of four which were protected; assay type: functional; summary of the method: as §3
Mus musculus [14] = experiment: Compound was tested for anticonvulsant activity after intraperitoneal injection into mice by using scPTZ screen test after 2 hr; assay type: functional; conditions: ip; summary of the method: as §4
Rattus norvegicus [15] = experiment: Compound was tested for anticonvulsant activity after Oral Administration into Rats by using MES screen test after 4h,dose 30 mg/kg; number of rats out of four which were protected; assay type: functional; summary of the method: as §3
[16] = Compound was tested for toxicity after intraperitoneal injection into mice by using neurotoxicity screen test after 2 hr; assay type: organism-based; conditions: mouse, in vivo, ip; summary of the method: as §4
Rattus norvegicus [17] = experiment: Compound was tested for anticonvulsant activity after Oral Administration into rat by using MES screen test after 4 hr; assay type: functional
Summary of the method: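 Rats dosed orally, typically at 50 mg/kg first, then mostly 12.5 mg/kg (some compounds at 30 mg/kg), and tested by maximal electroshock. Four rats per compound, scored at 0.25, 0.5, 1, 2 and 4 h as the number of rats protected out of 4.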

Mus musculus [18] = experiment: Compound was tested for anticonvulsant activity after intraperitoneal injection into mice by using scPTZ screen test after 1 hr; assay type: functional; conditions: ip; summary of the method: as §4
Rattus norvegicus [19] = experiment: Compound was tested for anticonvulsant activity after Oral Administration into Rats by using MES screen test after 1h,dose 12.5 mg/kg; number of rats out of four which were protected; assay type: functional; summary of the method: as §3
Rattus norvegicus [20] = experiment: Compound was tested for anticonvulsant activity after Oral Administration into Rats by using MES screen test after 4h,dose 12.5 mg/kg; number of rats out of four which were protected; assay type: functional; summary of the method: as §3
Rattus norvegicus [21] = experiment: Anticonvulsant activity after oral administration into rats; assay type: functional; set-up: concentration or dose not given beside the values
[22] = Compound was tested for toxicity after oral administration in rat by using neurotoxicity screen test after 0.25-24 hr; assay type: organism-based; conditions: in vivo; summary of the method: as §1
[23] = Compound was tested for toxicity after intraperitoneal injection into mice by using neurotoxicity screen test after 4 hr; assay type: organism-based; conditions: mouse, in vivo, ip; summary of the method: as §2
Rattus norvegicus [24] = experiment: Compound was tested for anticonvulsant activity after Oral Administration into Rats by using MES screen test after 2h,dose 12.5 mg/kg; number of rats out of four which were protected; assay type: functional; summary of the method: as §3
Mus musculus [25] = experiment: Compound was tested for anticonvulsant activity after intraperitoneal injection into mice by using MES screen test after 4 hr; assay type: functional; conditions: ip; summary of the method: as §2
Rattus norvegicus [26] = experiment: Compound was tested for anticonvulsant activity after Oral Administration into Rats by using MES screen test after 0.25h,dose 12.5 mg/kg; No activity was demonstarted; assay type: functional, organism-based; set-up: dose 12.5 mg/kg; summary of the method: as §3
Rattus norvegicus [27] = experiment: Compound was tested for anticonvulsant activity after Oral Administration into Rats by using MES screen test after 2h,dose 12.5 mg/kg; No activity was demonstarted; assay type: functional, organism-based; set-up: dose 12.5 mg/kg; summary of the method: as §3
[28] = Protection index = TD50/ED50 (MES); assay type: ADME, organism-based; conditions: rat, in vivo; read-out: PI
Mus musculus [29] = experiment: Anticonvulsant activity after intraperitoneal injection into mice by using scPTZ screen after 0.5 hr; assay type: functional
Rattus norvegicus [30] = experiment: Compound was tested for anticonvulsant activity after Oral Administration into Rats by using MES screen test after 1h,dose 12.5 mg/kg; No activity was demonstarted; assay type: functional, organism-based; set-up: dose 12.5 mg/kg; summary of the method: as §3
Rattus norvegicus [31] = experiment: Compound was tested for anticonvulsant activity after Oral Administration into Rats by using MES screen test after 0.5h,dose 12.5 mg/kg; No activity was demonstarted; assay type: functional, organism-based; set-up: dose 12.5 mg/kg; summary of the method: as §3
[32] = Compound was tested for toxicity after oral administration in rat by using neurotoxicity screen test after 2 hr; assay type: organism-based; conditions: in vivo; summary of the method: as §1
Rattus norvegicus [33] = experiment: Compound was tested for anticonvulsant activity after Oral Administration into Rats by using MES screen test after 1h,dose 50 mg/kg; number of rats out of four which were protected; assay type: functional; summary of the method: as §3
Rattus norvegicus [34] = experiment: Compound was tested for anticonvulsant activity after Oral Administration into Rats by using MES screen test after 4h,dose 50 mg/kg; number of rats out of four which were protected; assay type: functional; summary of the method: as §3
Rattus norvegicus [35] = experiment: Compound was tested for anticonvulsant activity after Oral Administration into Rats by using MES screen test after 2h,dose 50 mg/kg; number of rats out of four which were protected; assay type: functional; summary of the method: as §3
Rattus norvegicus [36] = experiment: Compound was tested for anticonvulsant activity after Oral Administration into Rats by using MES screen test after 0.25h,dose 50 mg/kg; No activity was demonstarted; assay type: functional, organism-based; set-up: dose 50 mg/kg; summary of the method: as §3
Rattus norvegicus [37] = experiment: Compound was tested for anticonvulsant activity after Oral Administration into Rats by using MES screen test after 0.5h,dose 50 mg/kg; No activity was demonstarted; assay type: functional, organism-based; set-up: dose 50 mg/kg; summary of the method: as §3

Compound | Dose (Mus musculus [2]) [mg/kg] | selectivity ratio [3] | Dose (Mus musculus [4]) [mg/kg] | Dose (Mus musculus [5]) [mg/kg] | Dose (Mus musculus [6]) [mg/kg] | selectivity ratio [8] | Dose (Mus musculus [9]) [mg/kg] | ED50 (Rattus norvegicus [17]) [mg/kg] | Activity (Rattus norvegicus [19]) | Activity (Rattus norvegicus [20]) | Activity (Rattus norvegicus [21]) | TD50 at 4 h [23] [mg/kg] | Activity (Rattus norvegicus [24]) | ED50 (Mus musculus [25]) [mg/kg] | Activity (Rattus norvegicus [26]) | Dose (Mus musculus [29]) [mg/kg] | other results
C/C(=N/NC(N)=O)c1ccc(Oc2ccc(Cl)cc2)cc1 | 300 | 8.37 | 30 | 30 | 30 | 2.23 | 100 | 2.92 |  |  |  |  |  |  |  |  | TD50 at 4 h [1]: < 500 mg/kg; Activity (Rattus norvegicus [7]): 4; Activity (Rattus norvegicus [10]): 3; Activity (Rattus norvegicus [11]): 4; ED50 (Mus musculus [12]): 9.14 mg/kg; Activity (Rattus norvegicus [13]): 4; ED50 (Mus musculus [14]): 34.4 mg/kg; Activity (Rattus norvegicus [15]): 4; TD50 at 2 h [16]: 76.5 mg/kg
CCC(C)c1ccc(Oc2ccc(/C=N\NC(N)=O)cc2)cc1 (stereo unspecified) | 300 |  | 30 | 100 | 100 | 1.51 | 100 | 3.21 | 2 | 4 | 2 | 131 | 3 | 13.4 | No activity |  | ED50 (Mus musculus [18]): 86.9 mg/kg; TD50 [22]: > 322 mg/kg
CCCCOc1ccc(Oc2ccc(/C=N/NC(N)=O)cc2)cc1 | 300 |  | 100 | 300 | 300 |  | 300 | 45.8 |  | 2 |  |  |  |  | No activity | 300 | Activity (Rattus norvegicus [27]): No activity; selectivity ratio [28]: > 2.18; Activity (Rattus norvegicus [30]): No activity; Activity (Rattus norvegicus [31]): No activity; TD50 at 2 h [32]: > 100 mg/kg
CC/C(=N/NC(N)=O)c1ccc(Oc2ccc(Br)cc2)cc1 | 300 | 7.82 | 30 | 30 |  |  | 100 | 4.39 | 4 | 4 | 2 | 52.5 | 4 | 6.71 | No activity | 100 | 
NC(=O)N/N=C\c1ccccc1Oc1ccccc1 |  |  |  |  |  |  |  |  |  |  |  |  |  |  |  |  | Activity (Rattus norvegicus [33]): 2; Activity (Rattus norvegicus [34]): 1; Activity (Rattus norvegicus [35]): 1; Activity (Rattus norvegicus [36]): No activity; Activity (Rattus norvegicus [37]): No activity
